# How the values were obtained:
# [1] = target: T1, Amine oxidase [flavin-containing] A (Homo sapiens, UniProt P21397); assay: Inhibition of recombinant human MAO-A expressed in insect cells assessed as inhibition of oxidation of kynuramine to 4-hydroxyquinoline after 20 mins by fluorescence spectrophotometry
# T1 sequence (P21397 whole entry): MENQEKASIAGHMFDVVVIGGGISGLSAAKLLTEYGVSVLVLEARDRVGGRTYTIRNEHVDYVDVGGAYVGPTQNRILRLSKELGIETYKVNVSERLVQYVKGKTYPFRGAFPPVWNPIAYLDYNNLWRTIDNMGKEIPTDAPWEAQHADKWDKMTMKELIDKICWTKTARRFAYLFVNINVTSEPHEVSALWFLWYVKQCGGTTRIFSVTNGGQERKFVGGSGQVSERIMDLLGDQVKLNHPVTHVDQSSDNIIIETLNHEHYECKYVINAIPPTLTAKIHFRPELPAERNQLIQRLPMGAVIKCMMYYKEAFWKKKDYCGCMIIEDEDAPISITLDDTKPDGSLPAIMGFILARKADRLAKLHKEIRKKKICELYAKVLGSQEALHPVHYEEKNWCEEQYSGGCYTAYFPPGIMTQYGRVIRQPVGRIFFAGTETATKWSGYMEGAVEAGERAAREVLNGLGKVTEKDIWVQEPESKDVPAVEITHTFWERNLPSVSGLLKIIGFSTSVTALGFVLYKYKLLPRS
# In short: (§1)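 Enzyme source was insect-cell microsomes carrying recombinant hMAO-A or hMAO-B. Kynuramine substrate was oxidized to 4-hydroxyquinoline in 100 mM potassium phosphate, pH 7.4, made isotonic with 20.2 mM KCl, with 4% DMSO and varied inhibitor concentrations. Product was read by fluorescence (ex 310/em 400 nm) against a linear calibration curve. Controls excluded inhibitor fluorescence or quenching. IC50 came from a one-site competition fit of initial rate versus log[inhibitor]; mean ± SD of triplicates.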
# [2] = target: T2, Amine oxidase [flavin-containing] B (Homo sapiens, UniProt P27338); assay: Inhibition of recombinant human MAO-B expressed in insect cells assessed as inhibition of oxidation of kynuramine to 4-hydroxyquinoline after 20 mins by fluorescence spectrophotometry; in short: as §1
# T2 sequence (P27338 whole entry): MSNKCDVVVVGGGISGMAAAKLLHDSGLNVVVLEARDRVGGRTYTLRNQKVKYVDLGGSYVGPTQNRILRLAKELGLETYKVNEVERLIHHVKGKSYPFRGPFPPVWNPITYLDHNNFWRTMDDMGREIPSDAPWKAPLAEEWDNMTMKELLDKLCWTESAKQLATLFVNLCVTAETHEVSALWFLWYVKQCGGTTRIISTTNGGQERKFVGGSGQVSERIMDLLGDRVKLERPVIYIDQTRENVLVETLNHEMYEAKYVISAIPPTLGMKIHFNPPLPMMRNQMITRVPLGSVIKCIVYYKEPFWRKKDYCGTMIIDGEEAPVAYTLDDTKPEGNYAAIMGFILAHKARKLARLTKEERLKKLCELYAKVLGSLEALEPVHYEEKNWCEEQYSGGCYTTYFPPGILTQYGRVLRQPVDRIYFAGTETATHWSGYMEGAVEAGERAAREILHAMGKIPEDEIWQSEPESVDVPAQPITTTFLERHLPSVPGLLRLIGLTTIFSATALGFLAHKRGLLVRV
# Homo sapiens = organism: Homo sapiens; assay: Selectivity ratio of IC50 for recombinant human MAO-B expressed in insect cells to IC50 for recombinant human MAO-A expressed in insect cells
IC50 ([1]; read-out: IC50),IC50 ([2]; read-out: IC50),IC50 [1],IC50 [2],Structure (SMILES),Ratio IC50 (Homo sapiens)
132 µM,168 µM,,,CC1=C(/C=N/N=C2/NC(=O)CS2)C(C)(C)CC=C1,
9.93 µM,0.1 µM,,,CC1=C(/C=N/Nc2nc(-c3cccc([N+](=O)[O-])c3)cs2)C(C)(C)CC=C1,
19.5 µM,224 µM,,,CC1=C(/C=N/NC(=S)Nc2ccccc2)C(C)(C)CC=C1,11
164 µM,111 µM,,,CC1=C(/C=N/NC(N)=O)C(C)(C)CC=C1,
86.6 µM,215 µM,,,CC1=C(/C=N/N=C2\SCC(=O)N2Cc2ccccc2)C(C)(C)CC=C1,
93.2 µM,117 µM,,,CC1=C(/C=N/N(C)C(N)=S)C(C)(C)CC=C1,
56.8 µM,74.5 µM,,,CC1=C(/C=N/NC(N)=S)C(C)(C)CC=C1,
,,Not Active,Not Active,CC1=C(C=O)C(C)(C)CC=C1,
170 µM,128 µM,,,CC(/C=C/C=C(\C)C(=O)O[C@@H]1O[C@H](CO[C@@H]2O[C@H](CO)[C@@H](O)[C@H](O)[C@H]2O)[C@@H](O)[C@H](O)[C@H]1O)=C\C=C\C=C(C)\C=C\C=C(/C)C(=O)O[C@@H]1O[C@H](CO[C@@H]2O[C@H](CO)[C@@H](O)[C@H](O)[C@H]2O)[C@@H](O)[C@H](O)[C@H]1O [CROCIN],

# Source: ChEMBL document CHEMBL3297678, “New insights into the biological properties of Crocus sativus L.: chemical modifications, human monoamine oxidases inhibition and molecular modeling studies” (Eur J Med Chem, 2014)
